According to ChEMBL document CHEMBL3872269, “Design, synthesis and cytotoxic activities of scopoletin-isoxazole and scopoletin-pyrazole hybrids” (Bioorg Med Chem Lett, 2017):

Key:
[1] = Growth inhibition of human HFL1 cells after 48 hrs by MTT assay; format: cell-based; settings: HFL1, 48 h
Summary of the method: (§1)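 In vitro cytotoxicity screen on human cell lines. Value reported as IC50, the concentration causing 50% inhibition of the cells.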

[2] = Growth inhibition of human HuH7 cells after 48 hrs by MTT assay; format: functional, cell-based; settings: Huh-7, 48 h; summary of the method: as §1
[3] = Growth inhibition of human SW620 cells after 48 hrs by MTT assay; format: functional, cell-based; settings: SW-620, 48 h; summary of the method: as §1
[4] = Growth inhibition of human HCT116 cells after 48 hrs by MTT assay; format: functional, cell-based; settings: HCT-116, 48 h; summary of the method: as §1

Row | Structure (SMILES) | IC50 [1] | IC50 [2] | IC50 [3] | IC50 [4]
1 | COc1cc2ccc(=O)oc2cc1OC(=O)c1c(C)noc1-c1ccccc1 | 69.3 µM | > 25 µM | 23.4 µM | 22.7 µM
2 | COc1cc2cc(NC(=O)c3c(C)noc3-c3ccccc3F)c(=O)oc2cc1OCCN1CCOCC1 | 68.5 µM | 14.7 µM | 13.9 µM | 15.6 µM
3 | COc1cc2ccc(=O)oc2cc1OC(=O)c1c(-c2ccc([N+](=O)[O-])cc2)n[nH]c1C | – | > 25 µM | > 25 µM | > 25 µM
4 | COc1cc2ccc(=O)oc2cc1OC(=O)c1c(C)noc1-c1ccc([N+](=O)[O-])cc1 | 90.9 µM | 8.76 µM | 9.83 µM | 9.21 µM
5 | COc1cc2ccc(=O)oc2cc1OC(=O)c1c(-c2ccccc2F)n[nH]c1C | – | > 25 µM | > 25 µM | > 25 µM
6 | COc1cc2ccc(=O)oc2cc1OC(=O)c1c(-c2ccc(Cl)cc2)n[nH]c1C | 47 µM | 16.2 µM | 17.1 µM | 13.8 µM
7 | COc1cc2cc(NC(=O)c3c(C)noc3-c3ccccc3)c(=O)oc2cc1OCCN1CCOCC1 | – | > 25 µM | > 25 µM | 20.9 µM
8 | COc1cc2ccc(=O)oc2cc1OC(=O)c1c(C)noc1-c1ccccc1F | – | > 25 µM | > 25 µM | > 25 µM
9 | COc1cc2cc(NC(=O)c3c(C)noc3-c3ccc(Cl)cc3)c(=O)oc2cc1OCCN1CCOCC1 | – | > 25 µM | > 25 µM | > 25 µM
10 | COc1cc2ccc(=O)oc2cc1OC(=O)c1c(-c2ccccc2)n[nH]c1C | – | > 25 µM | > 25 µM | > 25 µM
11 | COc1cc2cc(NC(=O)c3c(C)noc3-c3ccc([N+](=O)[O-])cc3)c(=O)oc2cc1OCCN1CCOCC1 | 74.2 µM | 12.1 µM | 10.5 µM | 10.3 µM
12 | COc1cc2ccc(=O)oc2cc1OC(=O)c1c(C)noc1-c1ccc(Cl)cc1 | 42.2 µM | 12.4 µM | 12.7 µM | 10.9 µM
13 | COc1cc2ccc(=O)oc2cc1O [SCOPOLETIN] | – | > 25 µM | > 25 µM | > 25 µM
14 | CCN(CC)CCNC(=O)c1c(C)[nH]c(/C=C2\C(=O)Nc3ccc(F)cc32)c1C [SUNITINIB] | – | 3.03 µM | 6.25 µM | 5.62 µM
